Screening data deposited in PubChem BioAssay by several laboratories.
Most compounds without a hit are left out; they make up all but 2.5% or so of the library.
B2AR ag – beta2AR agonists driving receptor internalization, primary screen, cell-based, FAP fluorogen, flow cytometry; Beta-2 adrenergic receptor (Homo sapiens), P07550; Am2.2-beta2AR cells; response, % (concentration not given with the values); 0.43% of 340,000 active;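 active = response above a set limit, near 3 SD of response in nonfluorescent compounds, cut at about 42% in these data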
NadD inh – inhibitors of S. aureus NadD, primary screen, biochemical, colorimetric, uHTS. 0.78% of 360,000 active. inhibition, % at 20 µM. Nicotinate-nucleotide adenylyltransferase NadD (Staphylococcus aureus N315). purified NadD enzyme, colorimetric absorbance read-out; in the data active = inhibition above about 26%
ABHD5-PLIN5 inh – ABHD5-PLIN5 interaction inhibitors, primary screen, cell lysate, split luciferase complementation, luminescence. 0.78% of 360,000 active. AID 602281, 2012. inhibition, % at 4 µM. Split G. princeps luciferase complementation, 4 h;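 active = inhibition above the mean inhibition across every tested compound plus 3 SD, cut at about 22% in these data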;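 note: 0% = DMSO only wells and the 100% control is not disclosed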
SENP1 inh – human SENP1 catalytic domain inhibitors, primary screen, biochemical, FRET, uHTS | recombinant SENP1 catalytic domain, CyPet-SUMO1-YPet FRET cleavage | Sentrin-specific protease 1 (Homo sapiens), Q9P0U3 | inhibition, % at 10 µM | 0.21% of 360,000 active;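 active = inhibition at least 30% at 10 µM, raw YFP signal under a set limit, fluorescence ratio 0.5 to 1.5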;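 note: 0% = enzyme with DMSO and 100% = no enzyme wells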
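Assay system – human recombinant His6-tagged SENP1 catalytic domain enzyme · Input – SENP1 enzyme, 20 pM final · Buffer or medium – Tris pH 8 buffer plus EDTA, NaCl, BME, BSA, NP40, catalase · Schedule – 50 min reaction at room temperature · Technique – FRET read of cyan and yellow fluorescence · Control set – no-enzyme wells low, DMSO-plus-enzyme wells high control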
GRK2 aptamer HTS – compounds blocking aptamer binding on GRK2 – biochemical, human GRK2, bead flow cytometry, HTS, primary screen. inhibition of aptamer binding, % at 10 µM. Beta-adrenergic receptor kinase 1 (Homo sapiens), P25098. 0.59% of 330,000 active. FAM-aptamer displacement from GRK2;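 active = inhibition of aptamer binding above 40%, roughly 3 SD of noise, on plates passing a quality check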;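 note: median bead fluorescence of bound FAM aptamer so fluorescent compounds give negative values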
Target sequence (P25098 whole entry, looked up): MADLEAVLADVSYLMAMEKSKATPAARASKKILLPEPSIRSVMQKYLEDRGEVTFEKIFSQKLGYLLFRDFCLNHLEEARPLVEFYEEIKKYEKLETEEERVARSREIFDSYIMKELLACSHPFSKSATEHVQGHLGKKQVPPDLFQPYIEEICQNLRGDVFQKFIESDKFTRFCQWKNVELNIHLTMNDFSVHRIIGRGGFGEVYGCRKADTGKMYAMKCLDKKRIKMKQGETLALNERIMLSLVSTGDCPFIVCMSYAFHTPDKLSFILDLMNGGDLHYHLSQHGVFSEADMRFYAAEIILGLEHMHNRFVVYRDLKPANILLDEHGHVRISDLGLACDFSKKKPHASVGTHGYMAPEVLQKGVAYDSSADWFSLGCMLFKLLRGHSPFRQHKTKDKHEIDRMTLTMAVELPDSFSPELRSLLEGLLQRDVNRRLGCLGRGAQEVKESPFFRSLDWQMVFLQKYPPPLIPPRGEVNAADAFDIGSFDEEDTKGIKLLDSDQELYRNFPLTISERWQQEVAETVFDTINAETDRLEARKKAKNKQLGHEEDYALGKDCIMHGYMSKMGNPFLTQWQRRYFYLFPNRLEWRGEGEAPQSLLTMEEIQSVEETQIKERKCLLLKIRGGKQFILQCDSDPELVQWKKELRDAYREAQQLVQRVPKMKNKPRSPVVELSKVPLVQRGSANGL
An asterisk follows results filed as active; nt = no result shown; ! = not confirmed by another sample.

SMILES	B2AR ag	NadD inh	ABHD5-PLIN5 inh	SENP1 inh	GRK2 aptamer HTS
Cc1ccc(S(=O)(=O)NC2=C(N3CCN(c4ccccc4F)CC3)C(=O)c3ccccc3C2=O)cc1	3.7	33.9*!	-3.8	-4.8	0.0
COc1ccc(C2Nc3ccccc3C(=O)N2Cc2ccco2)cc1COc1ccccc1F (centres undefined)	-9.7	14.0	23.1*	-13.3	0.0
COc1ccc(N=Nc2ccc(O)c3ncccc23)cc1	14.9	40.3*	2.3	2.2	0.0
Cc1ccc(CN2CC(C(=O)NCC(=O)Nc3c(C)cccc3C)CC2=O)cc1 (centres undefined)	3.3	4.3	1.6	-0.4	3.0
Cc1ccccc1OCC(=O)N/N=C/c1ccncc1	-4.4	-4.4	22.8*	0.4	1.0
Cc1c(C(=O)N2CCCC2)sc(NC(=O)c2ccc(Cl)cc2)c1C#N	2.9	-7.5	0.2	-48.5	1.0
N=C(N)n1ncc2c1CCCC2=O	nt	0.7	8.5	-3.3	nt
CC(NC(=O)c1cc(S(=O)(=O)N2CCCC2)ccc1Cl)c1ccccn1 (centres undefined)	-5.0	1.2	-6.1	0.8	0.0
COc1cc(SC)ccc1C(=O)OCC(=O)N1CC(=O)Nc2ccccc21	-6.4	1.9	1.1	-4.0	2.0
O=C(/C=C/c1cccc(C(F)(F)F)c1)OCC(=O)N1CCN(c2ccccc2)CC1	-2.8	1.8	-37.5	-0.2	3.0
O=C(Nc1ccc(Cl)cc1Cl)c1cccc(N2C(=O)C=CC2=O)c1	70.6*	22.0	14.7	-32.4	1.0
N#CCCN(Cc1ccccc1)C(=O)CCC(=O)c1ccc(F)cc1	nt	5.2	-1.7	-5.4	nt
C/C(=N\NC(=O)c1cc(-c2cccnc2)nc2ccccc12)c1ccc(O)cc1O	-2.6	20.4	6.4	48.9*	3.0
Cc1ccc(NC(=O)CN2C(=O)S/C(=C\c3cc(Cl)c(OCC(=O)O)c(Cl)c3)C2=O)cc1	7.1	27.8*	-4.0	-52.9	12.0
CC1CCCN(S(=O)(=O)c2ccc(NC(=O)Cn3nnc(-c4ccccc4F)n3)cc2)C1 (centres undefined)	-0.1	6.4	22.3*	2.8	0.0
Cc1ccc(C2C(/C=C3/SC(=S)NC3=O)=C(c3cccs3)Oc3ccccc32)cc1 (centres undefined)	11.0	59.9*	6.0	22.8	3.0
Cc1cc(C)c(S(=O)(=O)/N=C2\C=CC(=O)C(Cl)=C2)c(C)c1	-0.8	47.4*	-2.8	-33.1	0.0
O=S(=O)(c1ccc(Cl)nc1)N1CCCC1	2.8	3.9	3.8	1.7	0.0
COCCNC(=O)c1c[nH]c2ccc(S(=O)(=O)N3CCc4ccccc43)cc2c1=O	5.6	-2.4	1.3	-5.2	0.0
CCc1ccc(S(=O)(=O)/N=C2\C=C(Nc3ccc(O)cc3)C(=O)c3ccccc32)cc1	45.3*	12.3	3.3	2.6	1.0
Cc1c(C(=O)OCCOC(C)C)[nH]c2c1C(=O)CC(c1ccco1)C2 (centres undefined)	22.8	0.2	30.4*	-6.9	7.0
O=c1cc(O)c(-c2ccc(Cl)cc2)c(Cl)[nH]1	3.6	-1.3	4.3	-1.0	1.0
O=S(=O)(Nc1ccccc1OC(F)F)c1ccc(S(=O)(=O)N2CCCC2)cc1	3.7	2.8	-6.7	0.9	0.0
CC(=O)N1CCN(C(=O)c2cccc(S(=O)(=O)Nc3c(C)n(C)n(-c4ccccc4)c3=O)c2)CC1	-4.6	-9.4	-4.4	0.0	nt
O=C(C[C@H]1C[C@H](C(=O)N2CCCCC2)[C@@]2(CCc3ccccc3)c3[nH]c4cc(-c5ccco5)ccc4c3CCN2C1=O)NCc1ccco1	1.5	51.2*	16.8	-41.8	0.0
SMILES	B2AR ag	NadD inh	ABHD5-PLIN5 inh	SENP1 inh	GRK2 aptamer HTS
CC[C@]12c3[nH]c4cc(CCC(=O)N(C)C)ccc4c3CCN1C(=O)[C@@H](CC(=O)NCc1ccco1)C[C@@H]2C(=O)N1CCN(C(=O)C2CC2)CC1	-2.5	5.4	2.5	0.1	45.0*
O=C(NC1CC1)c1ccc(-c2cnc3cccnn23)cc1	nt	-0.1	1.9	-23.4	nt
O=C(/C=C/c1ccc(N2CCCCC2)c([N+](=O)[O-])c1)c1ccc(O)cc1	-7.3	5.9	22.4*	2.7	1.0
Cc1cc(C)c(S(=O)(=O)N2CCOC2CNC(=O)C(=O)NCCCn2ccnc2)c(C)c1 (centres undefined)	8.5	6.2	-5.8	-0.9	0.0
O=C(NN1CCOCC1)c1cc(-c2ccncc2)nc2ccccc12	2.8	-5.4	2.4	1.1	2.0
O=S(=O)(O)c1cccc2c(N=Nc3ccc(O)c4ncccc34)cccc12	1.5	-3.3	35.9*	-8.0	5.0
CC(C)(C)n1nc2c(c1NC(=O)COc1ccc(Cl)cc1)CSC2	1.0	46.5*	-1.0	1.4	0.0
CCOc1cc(/C=N/Nc2nc(-c3cccc(S(=O)(=O)N4CCCC4)c3)cs2)ccc1O	18.8	44.9*	12.2	2.2	1.0
COc1ccc2o/c(=N\O)c(C(=O)Nc3ccccc3OC)cc2c1	53.4*	10.4	1.1	1.0	0.0
N#C/C(C(=O)N1CCCCC1)=C1/N=C(N)c2ccccc21	28.0	-1.4	-1.9	3.3	100.0*
Cc1nc(SC(C(N)=O)c2ccccc2)c(C#N)c(C)c1C (centres undefined)	0.8	0.1	-0.6	1.0	1.0
COc1ccc(C(=O)Nc2ccc(C(=O)Nc3cccnc3)cc2)cc1	53.6*	-1.7	-5.3	0.4	0.0
CC(C)(C)S(=O)N1Cc2cc(C(=O)NCc3ccc(Oc4ccccc4)cc3)nc(-c3cccc(-c4cc5ccccc5o4)c3)c2[C@@H]1CCO (some centres undefined)	nt	32.5*	6.7	-20.2	nt
COc1ccc(-n2cc(CNCc3cccnc3)c(-c3cccc(F)c3)n2)cc1	-13.8	-3.0	11.2	0.5	0.0
Cc1ccc(C)c(S(=O)(=O)N2CCCC2CNC(=O)C(=O)NC2CCCC2)c1 (centres undefined)	60.6*	-3.4	-9.0	0.5	1.0
Cc1ccc(Cl)cc1NC1=C/C(=N\S(=O)(=O)c2cccs2)c2ccccc2C1=O	44.9*!	6.2	-6.1	1.9	0.0
CCN(CCO)Cc1csc2cccc(Br)c12	-0.4	-2.8	2.2	1.5	1.0
c1ccc(-c2sc3ccccc3c2-c2ccc(OCCN3CCCC3)cc2)cc1	67.9*	5.2	15.1	-0.5	0.0
COc1ccc(-n2nc3c(N4CCC(C(=O)N5CCC(C)CC5)CC4)nnc(C)c3c2C)cc1	-8.5	6.0	11.2	68.0*	0.0
C=CCOc1ccc(Br)cc1/C=C1/SC(=Nc2ccc(C(=O)O)cc2)NC1=O	5.7	27.5	7.8	-18.7	nt
Cc1ccc(Nc2nnc(C)c3ccccc23)c(C)c1	-5.0	-1.2	-6.7	-0.1	0.0
NC(=O)C1CCN(C(=O)c2ccc3nc(-c4ccccc4)c(-c4ccccc4)nc3c2)CC1	2.6	7.5	3.9	-0.4	3.0
